Results pooled from the literature.
Lines come from different studies, so protocols differ.
Target: Calcium/calmodulin-dependent protein kinase type II subunit beta (CAMK2B, Homo sapiens, UniProt Q13554)

SMILES | assay | conditions | endpoint | value
CC(C)(C)c1cc(C=C(C#N)C#N)cc(Br)c1O | enzyme activity, inhibitor | 0.5 µM | remaining activity | 99.3%
Nc1ncc(-c2nc(N3CCOCC3)nc(N3CCOCC3)n2)c(C(F)F)n1 | binding, competition with immobilised ligand | 10 µM | remaining binding | 69%
COc1ncccc1-c1cnn2ccc(N3CCN(C(=O)OC(C)C)CC3)nc12 | binding, competition with immobilised ligand | 1 µM | remaining binding | 81%
C#Cc1n[nH]c2c(-c3cn([C@@H](C)c4ccccc4)c(=O)[nH]c3=O)cc(F)cc12 | enzyme activity, inhibitor | 0.1 µM | inhibition | 6.5%
Cn1cc(-c2cccc(N3CCc4c(sc5c4CC(C)(C)C5)C3=O)c2CO)cc(Nc2ccncn2)c1=O | enzyme activity, inhibitor | 1 µM | inhibition | 12%
Cn1cncc1[C@@](O)(COc1ccc(C#N)cc1-c1ccc(OC(F)(F)F)cc1)c1ccc(C#N)cc1 | cell-free assay, competition with immobilised ligand | 1 µM | remaining binding | 90%
Cn1cc(-c2cc(F)cc(N3CCn4c(cc5c4CCCC5)C3=O)c2CO)cc(Nc2ccc(N3CCN(C4COC4)CC3)cn2)c1=O | enzyme activity, inhibitor | 0.1 µM | inhibition | 7%
C#Cc1n[nH]c2c(-c3cn(C(C)c4ccccn4)c(=O)[nH]c3=O)cc(F)cc12 (centres unmarked) | enzyme activity, inhibitor | 1 µM | inhibition | 4.3%
N#CC1(c2ccccn2)CCN(Cc2cc(C(=O)O)c(=O)n3ccccc23)CC1 | cell-free assay, competition with immobilised ligand | 1 µM | remaining binding | 100%
O=c1[nH]c2ccccc2n1C1CCN(Cc2ccc(-c3[nH]c4cc5ncnc5cc4nc3-c3ccccc3)cc2)CC1 | enzyme activity | 0.5 µM | remaining activity | 104%
Cc1nn(C)cc1-c1nc2c(N3CCN(Cc4ccc(Cl)cc4)CC3)c(Cl)cnc2[nH]1 | binding, competition with immobilised ligand | 1 µM | remaining binding | 94%
